{"source": "ChEMBL document CHEMBL3621043", "about": "“Discovery and Optimization of Novel, Selective Histone Methyltransferase SET7 Inhibitors by Pharmacophore- and Docking-Based Virtual Screening” (J Med Chem, 2015)", "key": {"HL-60": {"tested_on": "HL-60", "experiment": "cells", "conditions": "Homo sapiens, HL-60, 120 h"}, "SUD4": {"tested_on": "SUD4", "experiment": "Cytotoxicity against human SU-DHL4 cells assessed as inhibition of cell proliferation after 120 hrs by alamar blue assay", "assay_type": "functional, cell-based", "how_it_was_run": "(§1)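 Cells seeded at approximately 2*10^4 per well in 100 µL medium, grown overnight, then exposed for about 120 h to 0–100 µM in DMSO. MCF7 and HCT116 read by MTT: 2 h at 37 °C, crystals dissolved in DMSO, absorbance 490 nm with 630 nm reference. HL60, MV4-11 and DHL4 read by alamarBlue, fluorescence ex 544/em 590 nm. Signals normalized to control wells.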"}, "[1]": {"target": "Histone-lysine N-methyltransferase EZH2 (Homo sapiens) (UniProt Q15910)", "sequence (Q15910 whole entry, looked up)": "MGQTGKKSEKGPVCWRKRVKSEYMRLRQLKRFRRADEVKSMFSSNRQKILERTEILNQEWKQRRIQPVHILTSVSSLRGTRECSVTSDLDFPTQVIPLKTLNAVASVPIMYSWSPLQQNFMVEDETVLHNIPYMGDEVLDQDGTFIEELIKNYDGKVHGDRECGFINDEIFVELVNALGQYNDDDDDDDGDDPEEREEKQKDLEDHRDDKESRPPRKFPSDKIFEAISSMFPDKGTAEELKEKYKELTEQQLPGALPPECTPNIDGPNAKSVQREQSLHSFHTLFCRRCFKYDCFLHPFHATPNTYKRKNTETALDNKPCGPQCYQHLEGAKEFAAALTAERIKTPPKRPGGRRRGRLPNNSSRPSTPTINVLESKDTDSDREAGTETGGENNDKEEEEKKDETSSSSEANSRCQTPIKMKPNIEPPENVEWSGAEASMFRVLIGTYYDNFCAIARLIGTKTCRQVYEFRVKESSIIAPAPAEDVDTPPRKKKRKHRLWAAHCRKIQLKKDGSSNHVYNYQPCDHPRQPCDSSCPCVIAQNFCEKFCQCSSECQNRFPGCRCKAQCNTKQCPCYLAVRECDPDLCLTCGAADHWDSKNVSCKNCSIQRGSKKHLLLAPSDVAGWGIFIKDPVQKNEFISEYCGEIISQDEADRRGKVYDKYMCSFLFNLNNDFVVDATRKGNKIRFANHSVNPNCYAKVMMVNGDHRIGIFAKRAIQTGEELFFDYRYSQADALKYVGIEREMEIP", "experiment": "Inhibition of EZH2 (unknown origin) using H3K27me peptide as substrate at 100 uM preincubated for 15 mins followed by substrate/[3H]SAM addition by liquid scintillation counting analysis relative to control", "how_it_was_run": "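Enzyme in modified Tris buffer, 15 min at room temperature, then H3K27me peptide plus [3H]-SAM added to start. Stopped with cold SAM (final 0.5 mM), transferred to FlashPlate for at least 1 h at room temperature, washed with water/0.1% Tween-20, then scintillation counting.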"}, "[2]": {"target": "DNA (cytosine-5)-methyltransferase 1 (Homo sapiens) (UniProt P26358)", "sequence (P26358 whole entry)": "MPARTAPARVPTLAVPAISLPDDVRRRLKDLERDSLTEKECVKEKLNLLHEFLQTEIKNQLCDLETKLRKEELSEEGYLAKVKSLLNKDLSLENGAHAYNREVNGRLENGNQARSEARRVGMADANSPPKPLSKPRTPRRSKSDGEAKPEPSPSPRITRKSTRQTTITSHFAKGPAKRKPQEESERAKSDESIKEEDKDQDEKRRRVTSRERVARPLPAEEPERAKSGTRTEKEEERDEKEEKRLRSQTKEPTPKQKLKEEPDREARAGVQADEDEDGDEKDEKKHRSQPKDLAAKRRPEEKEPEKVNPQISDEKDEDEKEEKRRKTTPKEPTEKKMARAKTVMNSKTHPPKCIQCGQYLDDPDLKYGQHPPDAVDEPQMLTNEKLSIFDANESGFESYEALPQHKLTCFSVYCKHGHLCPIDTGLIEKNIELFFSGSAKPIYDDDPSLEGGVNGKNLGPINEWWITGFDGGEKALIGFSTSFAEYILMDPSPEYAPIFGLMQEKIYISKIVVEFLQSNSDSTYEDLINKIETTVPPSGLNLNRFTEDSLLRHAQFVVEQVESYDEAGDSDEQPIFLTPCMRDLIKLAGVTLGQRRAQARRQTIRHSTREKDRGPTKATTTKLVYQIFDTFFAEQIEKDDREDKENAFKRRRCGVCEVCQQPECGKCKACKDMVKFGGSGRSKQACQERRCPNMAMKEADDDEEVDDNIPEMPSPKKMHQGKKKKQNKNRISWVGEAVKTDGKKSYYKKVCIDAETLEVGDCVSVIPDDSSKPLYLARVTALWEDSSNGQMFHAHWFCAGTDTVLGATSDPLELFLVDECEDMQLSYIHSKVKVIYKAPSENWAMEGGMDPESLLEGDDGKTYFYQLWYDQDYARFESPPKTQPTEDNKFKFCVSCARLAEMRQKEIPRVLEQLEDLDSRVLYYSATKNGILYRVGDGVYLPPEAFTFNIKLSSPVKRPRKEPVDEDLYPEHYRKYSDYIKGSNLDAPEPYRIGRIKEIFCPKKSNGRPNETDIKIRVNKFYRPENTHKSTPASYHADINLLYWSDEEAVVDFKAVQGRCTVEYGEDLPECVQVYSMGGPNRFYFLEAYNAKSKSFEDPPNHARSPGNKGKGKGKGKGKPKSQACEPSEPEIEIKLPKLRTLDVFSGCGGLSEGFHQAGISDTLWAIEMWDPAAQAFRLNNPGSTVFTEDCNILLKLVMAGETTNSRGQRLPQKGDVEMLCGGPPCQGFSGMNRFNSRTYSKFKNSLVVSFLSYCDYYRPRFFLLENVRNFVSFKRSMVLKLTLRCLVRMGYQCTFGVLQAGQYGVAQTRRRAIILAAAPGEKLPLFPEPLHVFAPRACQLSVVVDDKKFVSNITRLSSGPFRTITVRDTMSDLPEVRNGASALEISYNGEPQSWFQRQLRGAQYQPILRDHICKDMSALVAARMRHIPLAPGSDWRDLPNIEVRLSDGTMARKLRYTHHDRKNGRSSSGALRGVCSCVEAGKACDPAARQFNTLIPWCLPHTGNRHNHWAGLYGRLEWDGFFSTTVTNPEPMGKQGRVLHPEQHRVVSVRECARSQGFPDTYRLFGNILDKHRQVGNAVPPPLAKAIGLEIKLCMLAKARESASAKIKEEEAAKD", "experiment": "Inhibition of DNMT1 (unknown origin) using poly(dI-DC) as substrate at 100 uM preincubated for 15 mins followed by substrate and [3H]SAM addition measured after 120 mins by microbeta counting analysis relative to control", "how_it_was_run": "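Radioactive methylation assay in modified Tris buffer with poly(dI-dC) substrate. Enzyme held 15 min at room temperature, then substrate and [3H]-SAM added. Reaction run 120 min at 37 °C, then moved to 0.5% PEI-pretreated filter plates, washed with water under vacuum and counted. Maximum = enzyme plus substrate; minimum = substrate only.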"}, "[3]": {"target": "DNMT3A2/3L complex (Homo sapiens) (UniProt Q9Y6K1+Q9UJW3)", "experiment": "Inhibition of DNMT3A/3L (unknown origin) using IDT-01 sequence 1/IDT-01 sequence 2 as substrate at 100 uM preincubated for 15 mins followed by substrate addition measured after 4 hrs by liquid scintillation counting analysis relative to control", "assay_type": "protein-complex assay", "how_it_was_run": "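Radioactive methylation assay in modified Tris buffer with IDT-01 Sequence 1 and Sequence 2 as substrates. Enzyme preincubated 15 min at room temperature before substrate added. After 4 h at room temperature, stopped with cold SAM, then transferred to FlashPlate and read by liquid scintillation counting.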"}, "[4]": {"target": "T1, Histone-lysine N-methyltransferase EHMT2 (Homo sapiens) (UniProt Q96KQ7)", "T1 sequence (whole entry)": "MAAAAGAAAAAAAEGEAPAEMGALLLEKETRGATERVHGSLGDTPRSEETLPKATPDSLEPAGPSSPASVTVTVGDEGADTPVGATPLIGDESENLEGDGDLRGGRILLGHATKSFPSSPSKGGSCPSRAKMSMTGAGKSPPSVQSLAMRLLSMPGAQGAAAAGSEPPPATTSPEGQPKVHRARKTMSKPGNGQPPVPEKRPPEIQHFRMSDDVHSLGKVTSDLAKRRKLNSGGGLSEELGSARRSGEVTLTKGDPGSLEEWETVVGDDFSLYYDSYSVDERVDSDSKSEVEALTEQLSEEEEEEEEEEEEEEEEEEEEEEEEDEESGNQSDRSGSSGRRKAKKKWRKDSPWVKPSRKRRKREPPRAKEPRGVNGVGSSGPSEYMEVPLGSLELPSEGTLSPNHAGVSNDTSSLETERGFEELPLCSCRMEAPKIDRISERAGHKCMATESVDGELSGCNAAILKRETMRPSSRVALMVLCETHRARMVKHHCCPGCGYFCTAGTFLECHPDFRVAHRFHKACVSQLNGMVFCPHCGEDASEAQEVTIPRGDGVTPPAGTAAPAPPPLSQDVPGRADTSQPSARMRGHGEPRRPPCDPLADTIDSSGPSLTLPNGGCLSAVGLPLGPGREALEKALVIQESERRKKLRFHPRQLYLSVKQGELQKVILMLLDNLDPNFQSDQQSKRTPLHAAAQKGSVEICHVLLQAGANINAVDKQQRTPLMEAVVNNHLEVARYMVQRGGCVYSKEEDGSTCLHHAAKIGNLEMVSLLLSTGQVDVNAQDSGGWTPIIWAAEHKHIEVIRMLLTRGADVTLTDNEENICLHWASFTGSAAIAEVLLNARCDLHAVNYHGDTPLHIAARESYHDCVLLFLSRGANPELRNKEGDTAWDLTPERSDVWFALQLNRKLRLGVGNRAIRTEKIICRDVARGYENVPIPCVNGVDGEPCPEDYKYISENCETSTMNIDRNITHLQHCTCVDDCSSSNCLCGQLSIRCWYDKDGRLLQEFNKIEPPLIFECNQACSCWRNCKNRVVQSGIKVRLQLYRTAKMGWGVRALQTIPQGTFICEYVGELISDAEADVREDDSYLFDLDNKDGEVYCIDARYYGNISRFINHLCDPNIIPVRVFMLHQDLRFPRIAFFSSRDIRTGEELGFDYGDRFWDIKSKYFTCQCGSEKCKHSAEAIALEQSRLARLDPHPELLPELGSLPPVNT", "experiment": "Inhibition of G9a (unknown origin) at 100 uM preincubated for 15 mins followed by substrate addition measured after 60 mins by AlphaLISA method relative to control", "how_it_was_run": "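AlphaLISA in modified Tris buffer: compounds (DMSO) with enzyme 15 min at room temperature, then substrate mix added for 60 min at room temperature. Acceptor and donor bead mix added for 60 min in subdued light, then Alpha signal read.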"}, "MV4-11": {"tested_on": "MV4-11", "experiment": "Cytotoxicity against human MV4-11 cells assessed as inhibition of cell proliferation after 120 hrs by alamar blue assay", "assay_type": "functional, cell-based", "how_it_was_run": "as §1"}, "MCF7": {"tested_on": "MCF7", "experiment": "cells", "conditions": "Homo sapiens, MCF7, 120 h"}, "[5]": {"target": "T2, N-lysine methyltransferase KMT5A (Homo sapiens) (UniProt Q9NQR1)", "T2 sequence (whole entry)": "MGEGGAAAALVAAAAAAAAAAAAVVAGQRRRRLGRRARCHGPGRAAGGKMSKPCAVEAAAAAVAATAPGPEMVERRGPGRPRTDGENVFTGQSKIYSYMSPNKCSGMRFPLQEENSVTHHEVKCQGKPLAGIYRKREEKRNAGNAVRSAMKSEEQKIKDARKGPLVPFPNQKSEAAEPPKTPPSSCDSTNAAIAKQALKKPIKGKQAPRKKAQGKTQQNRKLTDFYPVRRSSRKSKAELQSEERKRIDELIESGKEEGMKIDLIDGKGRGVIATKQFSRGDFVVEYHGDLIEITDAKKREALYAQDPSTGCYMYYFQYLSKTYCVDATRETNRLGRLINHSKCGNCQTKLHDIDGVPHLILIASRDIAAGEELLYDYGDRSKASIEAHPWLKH", "experiment": "Inhibition of SETD8 (unknown origin) at 100 uM preincubated for 15 mins measured after 120 mins by microbeta counting analysis in presence of [3H]-SAM relative to control", "how_it_was_run": "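Compounds added in DMSO and enzyme held 15 min at room temperature in modified Tris buffer. Reaction started with peptide plus [3H]-SAM and stopped with cold SAM after 120 min. Transferred to streptavidin FlashPlate for at least 60 min, washed with water/0.1% Tween-20, then counted.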"}, "[6]": {"target": "Histone-lysine N-methyltransferase, H3 lysine-36 specific (Homo sapiens) (UniProt Q96L73)", "sequence (Q96L73 whole entry)": "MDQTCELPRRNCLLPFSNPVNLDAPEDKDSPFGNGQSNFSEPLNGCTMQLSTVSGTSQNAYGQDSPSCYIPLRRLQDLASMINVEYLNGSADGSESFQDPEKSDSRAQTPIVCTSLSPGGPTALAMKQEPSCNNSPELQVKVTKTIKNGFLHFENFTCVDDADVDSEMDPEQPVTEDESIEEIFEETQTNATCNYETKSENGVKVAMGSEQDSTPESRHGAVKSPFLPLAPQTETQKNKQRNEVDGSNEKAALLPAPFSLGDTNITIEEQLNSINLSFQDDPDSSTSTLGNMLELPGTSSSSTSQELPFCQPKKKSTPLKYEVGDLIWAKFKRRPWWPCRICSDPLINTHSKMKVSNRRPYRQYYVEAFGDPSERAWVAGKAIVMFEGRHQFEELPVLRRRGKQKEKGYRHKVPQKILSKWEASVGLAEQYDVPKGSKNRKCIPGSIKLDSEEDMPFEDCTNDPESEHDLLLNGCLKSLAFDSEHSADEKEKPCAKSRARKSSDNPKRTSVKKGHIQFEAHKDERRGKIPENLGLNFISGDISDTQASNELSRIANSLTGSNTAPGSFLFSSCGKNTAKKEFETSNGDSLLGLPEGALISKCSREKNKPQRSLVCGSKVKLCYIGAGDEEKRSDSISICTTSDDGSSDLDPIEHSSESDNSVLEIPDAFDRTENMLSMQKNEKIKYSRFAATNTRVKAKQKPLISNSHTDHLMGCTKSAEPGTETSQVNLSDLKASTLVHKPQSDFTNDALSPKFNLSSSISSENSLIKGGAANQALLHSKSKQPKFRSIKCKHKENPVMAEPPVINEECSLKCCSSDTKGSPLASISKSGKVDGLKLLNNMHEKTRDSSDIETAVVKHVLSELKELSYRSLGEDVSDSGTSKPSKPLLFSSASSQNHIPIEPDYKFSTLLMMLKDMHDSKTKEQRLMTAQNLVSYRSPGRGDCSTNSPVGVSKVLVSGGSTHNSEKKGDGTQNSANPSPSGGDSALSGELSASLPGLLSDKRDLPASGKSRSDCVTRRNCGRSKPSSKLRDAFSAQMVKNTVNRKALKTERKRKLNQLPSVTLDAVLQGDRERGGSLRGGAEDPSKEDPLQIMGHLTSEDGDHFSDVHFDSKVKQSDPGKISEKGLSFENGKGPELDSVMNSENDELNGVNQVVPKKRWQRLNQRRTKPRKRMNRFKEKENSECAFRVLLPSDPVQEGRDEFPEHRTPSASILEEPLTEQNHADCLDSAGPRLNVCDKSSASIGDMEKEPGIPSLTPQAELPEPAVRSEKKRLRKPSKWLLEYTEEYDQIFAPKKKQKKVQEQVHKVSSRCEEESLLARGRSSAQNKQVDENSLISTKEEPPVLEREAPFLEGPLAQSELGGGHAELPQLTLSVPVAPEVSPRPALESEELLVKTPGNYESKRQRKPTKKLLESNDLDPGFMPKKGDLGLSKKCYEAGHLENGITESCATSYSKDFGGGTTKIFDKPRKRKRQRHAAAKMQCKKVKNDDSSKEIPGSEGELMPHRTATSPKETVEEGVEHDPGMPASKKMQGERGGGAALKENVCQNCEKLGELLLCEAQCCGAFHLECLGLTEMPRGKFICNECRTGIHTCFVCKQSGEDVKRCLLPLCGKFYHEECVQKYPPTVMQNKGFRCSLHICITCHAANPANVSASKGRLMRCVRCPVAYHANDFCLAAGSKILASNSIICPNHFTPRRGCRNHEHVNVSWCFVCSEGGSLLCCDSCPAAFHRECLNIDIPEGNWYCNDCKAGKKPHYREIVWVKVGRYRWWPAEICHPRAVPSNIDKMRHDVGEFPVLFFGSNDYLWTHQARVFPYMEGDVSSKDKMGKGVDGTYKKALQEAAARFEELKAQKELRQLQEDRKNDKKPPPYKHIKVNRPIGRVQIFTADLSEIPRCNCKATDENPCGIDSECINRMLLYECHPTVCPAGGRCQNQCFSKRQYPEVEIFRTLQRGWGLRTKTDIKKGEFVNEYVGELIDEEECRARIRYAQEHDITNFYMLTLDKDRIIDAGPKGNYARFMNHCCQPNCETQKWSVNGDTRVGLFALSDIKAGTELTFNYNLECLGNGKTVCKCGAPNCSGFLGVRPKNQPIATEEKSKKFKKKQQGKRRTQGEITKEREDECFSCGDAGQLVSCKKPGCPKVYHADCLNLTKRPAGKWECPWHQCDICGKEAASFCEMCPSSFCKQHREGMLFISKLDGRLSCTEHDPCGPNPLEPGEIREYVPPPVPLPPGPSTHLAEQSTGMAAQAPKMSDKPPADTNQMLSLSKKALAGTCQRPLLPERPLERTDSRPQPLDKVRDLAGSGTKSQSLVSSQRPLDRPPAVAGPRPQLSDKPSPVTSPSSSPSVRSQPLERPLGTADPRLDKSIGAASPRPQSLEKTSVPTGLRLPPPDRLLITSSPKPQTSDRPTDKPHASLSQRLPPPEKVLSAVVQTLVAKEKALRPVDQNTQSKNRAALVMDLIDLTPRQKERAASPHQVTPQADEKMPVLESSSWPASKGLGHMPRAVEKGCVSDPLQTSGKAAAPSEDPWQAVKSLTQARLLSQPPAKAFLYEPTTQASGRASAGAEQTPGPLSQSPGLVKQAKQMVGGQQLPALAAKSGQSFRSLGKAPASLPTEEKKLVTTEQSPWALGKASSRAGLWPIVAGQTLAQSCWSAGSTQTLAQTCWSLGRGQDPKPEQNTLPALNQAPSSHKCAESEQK", "experiment": "Inhibition of NSD1 (unknown origin) at 100 uM preincubated for 15 mins followed by substrate/[3H]-SAM addition measured after 4 hrs by liquid scintillation counting analysis relative to control", "how_it_was_run": "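Enzyme in modified Tris buffer, 15 min at room temperature, then substrate and [3H]-SAM added. After 4 h, cold SAM stop, transfer to PEI-pretreated GF/B filter plate, water washes under vacuum, then scintillation counting.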"}, "[7]": {"target": "T3, Histone-lysine N-methyltransferase SETD7 (Homo sapiens, UniProt Q8WTS6)", "T3 sequence (Q8WTS6 whole entry)": "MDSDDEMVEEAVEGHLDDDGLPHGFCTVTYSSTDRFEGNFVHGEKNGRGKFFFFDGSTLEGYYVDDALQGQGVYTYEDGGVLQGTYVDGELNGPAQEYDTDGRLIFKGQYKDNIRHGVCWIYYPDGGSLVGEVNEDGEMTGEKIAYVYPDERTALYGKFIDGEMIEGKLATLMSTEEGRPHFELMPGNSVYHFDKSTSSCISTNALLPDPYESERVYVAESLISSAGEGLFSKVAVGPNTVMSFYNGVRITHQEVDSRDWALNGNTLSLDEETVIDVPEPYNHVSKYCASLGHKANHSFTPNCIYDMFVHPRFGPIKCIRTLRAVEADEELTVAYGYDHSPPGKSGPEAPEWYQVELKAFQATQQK", "experiment": "Competitive inhibition of SET7 (unknown origin) after 60 mins by AlphaLISA method in presence of SAM"}, "[8]": {"target": "Histone-lysine N-methyltransferase, H3 lysine-79 specific (Homo sapiens) (UniProt Q8TEK3)", "experiment": "Inhibition of DOT1L (unknown origin) at 100 uM preincubated for 15 mins followed by oligonucleosomes/SAM addition measured after 30 mins by AlphaLISA method relative to control"}, "HCT-116": {"tested_on": "HCT-116", "experiment": "Cytotoxicity against human HCT116 cells assessed as inhibition of cell proliferation after 120 hrs by MTT assay"}, "[9]": {"target": "T3, Histone-lysine N-methyltransferase SETD7", "experiment": "Inhibition of SET7 (unknown origin)", "how_it_was_run": "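AlphaLISA: purified SET7 in modified Tris buffer 15 min at room temperature, compounds added in DMSO, then substrate solution added for 60 min. Acceptor and donor beads incubated 60 min at room temperature in the dark, then Alpha-mode read. Inhibition % = (Max−Signal)/(Max−Min)×100; low control received assay buffer instead of enzyme.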"}}, "note": "Calls of active or inactive are those of the source. The calls are words filed in the database; no cut-off is given here."}
{"smiles": "CCOC(=O)c1c(N)sc(C(=O)Nc2cccc([N+](=O)[O-])c2)c1C", "values": [{"measurement": "IC50", "setting": "HL-60", "result": 16.4, "unit": "µM"}, {"measurement": "inhibition", "setting": "SUD4", "result": "inactive"}, {"measurement": "inhibition", "setting": "[1]", "result": 19.6, "unit": "%"}, {"measurement": "inhibition", "setting": "[2]", "result": 16.1, "unit": "%"}, {"measurement": "inhibition", "setting": "[3]", "result": -4.25, "unit": "%"}, {"measurement": "inhibition", "setting": "[4]", "result": -0.71, "unit": "%"}, {"measurement": "inhibition", "setting": "MV4-11", "result": "Dose-dependent effect"}, {"measurement": "IC50", "setting": "MCF7", "result": 10.9, "unit": "µM"}, {"measurement": "inhibition", "setting": "[5]", "result": 40.9, "unit": "%"}, {"measurement": "inhibition", "setting": "[6]", "result": 27.2, "unit": "%"}, {"measurement": "IC50", "setting": "[7]", "result": 4.59, "unit": "µM"}, {"measurement": "inhibition", "setting": "[8]", "result": -5.42, "unit": "%"}, {"measurement": "inhibition", "setting": "HCT-116", "result": "inactive"}]}
{"smiles": "CN1CCC(=C2c3ccccc3C=Cc3ccccc32)CC1", "note": "[CYPROHEPTADINE]", "values": [{"measurement": "IC50", "setting": "[9]", "result": 20, "unit": "µM"}]}
{"smiles": "O=C(Nc1cccc([N+](=O)[O-])c1)c1ccc2c(c1)OCO2", "values": [{"measurement": "IC50", "setting": "[7]", "result": 61.7, "unit": "µM"}]}
{"smiles": "COC(=O)c1c(N)sc(C(=O)Nc2cccc([N+](=O)[O-])c2)c1C", "values": [{"measurement": "inhibition", "setting": "[1]", "result": 19.6, "unit": "%"}, {"measurement": "inhibition", "setting": "[2]", "result": 9.82, "unit": "%"}, {"measurement": "inhibition", "setting": "[4]", "result": 29.9, "unit": "%"}, {"measurement": "inhibition", "setting": "[5]", "result": 45.5, "unit": "%"}, {"measurement": "inhibition", "setting": "[6]", "result": 25.1, "unit": "%"}, {"measurement": "IC50", "setting": "[7]", "result": 4.88, "unit": "µM"}]}
